ChEMBL document CHEMBL4145545, “Synthesis and structure-activity relationships of asymmetric dimeric β-carboline derivatives as potential antitumor agents” (Eur J Med Chem, 2018)
Active and inactive are the calls of the source. The calls are words filed in the database; no cut-off is given here.

What was measured:
[1] = system: Mus musculus; test: Neurotoxicity in Kunming mouse assessed as twitch at 5 to 500 mg/kg, ip observed continuously for first 2 hrs, intermittently for next 24 hrs and occasionally thereafter for 14 days; assay type: toxicity, organism-based; settings: in vivo
Summary of the method: (§1)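 SPF KM mice, 6-8 weeks, 19-22 g, fasted overnight with water available. Single i.p. dose, 5.0 to 500 mg kg-1 in 0.5% CMC-Na, 10 mice per group (5 male, 5 female). Observed for behaviour, neurotoxic signs and deaths, then killed on day 14 and heart, liver and kidneys inspected macroscopically. LD50 derived graphically.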

[2] = system: Mus musculus; test: Hepatotoxicity in Kunming mouse at 5 to 500 mg/kg, ip after 14 days by macroscopic method; assay type: toxicity, organism-based; settings: in vivo, 336 h
[3] = system: Sarcoma-180; test: Antitumor activity against mouse Sarcoma 180 cells implanted in mouse assessed as tumor growth inhibition at 7.5 mg/kg, ip administered once per day for 7 consecutive days starting from 24 hrs post tumor inoculation and measured on day 21 post tumor inoculation relative to control; assay type: functional; settings: Sarcoma-180, ip, read-out: TGI
Summary of the method: (§2)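 Tumor cells were harvested from 7-day donor tumors, and 2×10^6 viable cells/mouse were injected s.c. in the armpit. Groups of 10 female mice received i.p. compound daily for 7 days, starting 24 h after inoculation. Controls were vehicle (negative) and CTX 30 mg/kg (positive). Body weight was recorded every 3 days. On day 21 tumors were excised and weighed, and inhibition was calculated as (C−T)/C×100 from mean tumor weights.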

[4] = system: MCF7; test: Cytotoxicity against human MCF7 cells assessed as cell growth inhibition after 24 hrs by MTT assay; assay type: functional, cell-based; settings: MCF7, 24 h
Summary of the method: (§3)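 Cell lines grown to log phase in RPMI-1640 with 10% FBS, penicillin and streptomycin. About 10^5 cells/mL were plated and pre-incubated 24 h at 37 °C in 5% CO2. Compounds were given in DMSO, final ≤2% (v/v). MTT read-out was OD at 490 nm. Triplicate wells per concentration, each assay run ≥3 times. IC50 is 50% OD reduction versus untreated cells, calculated by the Logit method. Cisplatin was the reference.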

[5] = system: Mus musculus; test: Acute toxicity in ip dosed Kunming mouse assessed as death at higher dose up to 4 to 8 hrs; assay type: organism-based; settings: in vivo; summary of the method: as §1
[6] = system: ECa-109 cell line; test: Cytotoxicity against human ECA109 cells assessed as cell growth inhibition after 24 hrs by MTT assay; assay type: functional, cell-based; settings: ECa-109, 24 h; summary of the method: as §3
[7] = system: Mus musculus; test: Nephrotoxicity in Kunming mouse at 5 to 500 mg/kg, ip after 14 days by macroscopic method; assay type: toxicity, organism-based; settings: in vivo, 336 h
[8] = system: SK-OV-3; test: Cytotoxicity against human SKOV3 cells assessed as cell growth inhibition after 24 hrs by MTT assay; assay type: functional, cell-based; settings: SK-OV-3, 24 h; summary of the method: as §3
[9] = system: Mus musculus; test: Neurotoxicity in Kunming mouse assessed as supination at 5 to 500 mg/kg, ip observed continuously for first 2 hrs, intermittently for next 24 hrs and occasionally thereafter for 14 days; assay type: toxicity, organism-based; settings: in vivo; summary of the method: as §1
[10] = Cytotoxicity against human BGC cells assessed as cell growth inhibition after 24 hrs by MTT assay; assay type: functional, cell-based; summary of the method: as §3
[11] = system: Mus musculus; test: Neurotoxicity in Kunming mouse assessed as tremble at 5 to 500 mg/kg, ip observed continuously for first 2 hrs, intermittently for next 24 hrs and occasionally thereafter for 14 days; assay type: toxicity, organism-based; settings: in vivo; summary of the method: as §1
[12] = system: Mus musculus; test: Cardiotoxicity in Kunming mouse at 5 to 500 mg/kg, ip after 14 days by macroscopic method; assay type: toxicity, organism-based; settings: in vivo, 336 h
[13] = system: HepG2; test: Cytotoxicity against human HepG2 cells assessed as cell growth inhibition after 24 hrs by MTT assay; assay type: functional, cell-based; settings: HepG2, 24 h; summary of the method: as §3
[14] = Acute toxicity in ip dosed Kunming mouse observed continuously for first 2 hrs, intermittently for next 24 hrs and occasionally thereafter for 14 days; assay type: organism-based; settings: in vivo; summary of the method: as §1
[15] = system: Lewis lung carcinoma cell line; test: Antitumor activity against mouse LLC cells implanted in mouse assessed as tumor growth inhibition at 7.5 mg/kg, ip administered once per day for 7 consecutive days starting from 24 hrs post tumor inoculation and measured on day 21 post tumor inoculation relative to control; assay type: functional; settings: read-out: TGI; summary of the method: as §2
[16] = system: Mus musculus; test: Neurotoxicity in Kunming mouse assessed as jumping behavior at 5 to 500 mg/kg, ip observed continuously for first 2 hrs, intermittently for next 24 hrs and occasionally thereafter for 14 days; assay type: toxicity, organism-based; settings: in vivo; summary of the method: as §1
[17] = system: Lewis lung carcinoma cell line; test: Cytotoxicity against mouse LLC cells assessed as cell growth inhibition after 24 hrs by MTT assay; assay type: functional, cell-based; summary of the method: as §3
[18] = system: A-375; test: Cytotoxicity against human A375 cells assessed as cell growth inhibition after 24 hrs by MTT assay; assay type: functional, cell-based; settings: A-375, 24 h; summary of the method: as §3
[19] = system: 769-P; test: Cytotoxicity against human 769-P cells assessed as cell growth inhibition after 24 hrs by MTT assay; assay type: functional, cell-based; summary of the method: as §3
[20] = system: HT-29; test: Cytotoxicity against human HT-29 cells assessed as cell growth inhibition after 24 hrs by MTT assay; assay type: functional, cell-based; settings: HT-29, 24 h; summary of the method: as §3
[21] = system: MCF7; test: Cytotoxicity against human MCF7 cells; assay type: functional, cell-based; summary of the method: as §3
[22] = system: HT-29; test: Cytotoxicity against human HT-29 cells; assay type: functional, cell-based; summary of the method: as §3
[23] = system: HepG2; test: Cytotoxicity against human HepG2 cells; assay type: functional, cell-based; summary of the method: as §3
[24] = system: HT-29; test: Antimigratory activity against human HT-29 cells assessed as reduction in wound closure at 0.5 to 50 uM after 24 hrs by inverted microscopic method; assay type: functional, cell-based
Summary of the method: (§4)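 HT-29 or LLC cells (about 1×10^6/mL) were grown to 90% confluence and given a single straight pipette-tip scratch. After a PBS wash, fresh FBS-containing medium with various compound concentrations was added for 24 h. Migration distance was measured under an inverted microscope. Each assay was done three times, with CA4P as positive control.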

[25] = system: Chorioallantoic membrane; test: In vivo antiangiogenic activity in chicken embryo chorioallantoic membrane at 50 uM/disc after 48 hrs by microscopic method; assay type: functional, organism-based; settings: Gallus gallus
[26] = system: Lewis lung carcinoma cell line; test: Antitumor activity against mouse LLC cells implanted in mouse assessed as tumor growth inhibition at 8.3 mg/kg, ip administered once per day for 7 consecutive days starting from 24 hrs post tumor inoculation and measured on day 21 post tumor inoculation relative to control; assay type: functional; settings: read-out: TGI; summary of the method: as §2
[27] = system: Sarcoma-180; test: Antitumor activity against mouse Sarcoma 180 cells implanted in mouse assessed as tumor growth inhibition at 8.3 mg/kg, ip administered once per day for 7 consecutive days starting from 24 hrs post tumor inoculation and measured on day 21 post tumor inoculation relative to control; assay type: functional; settings: Sarcoma-180, ip, read-out: TGI; summary of the method: as §2
[28] = system: Lewis lung carcinoma cell line; test: Antimigratory activity against mouse LLC cells assessed as reduction in wound closure at 50 uM after 24 hrs by inverted microscopic method; assay type: functional, cell-based; summary of the method: as §4
[29] = system: Sarcoma-180; test: Antitumor activity against mouse Sarcoma 180 cells implanted in mouse assessed as tumor growth inhibition at 1.6 mg/kg, ip administered once per day for 7 consecutive days starting from 24 hrs post tumor inoculation and measured on day 21 post tumor inoculation relative to control; assay type: functional; settings: Sarcoma-180, ip, read-out: TGI; summary of the method: as §2
[30] = system: Lewis lung carcinoma cell line; test: Antitumor activity against mouse LLC cells implanted in mouse assessed as tumor growth inhibition at 1.6 mg/kg, ip administered once per day for 7 consecutive days starting from 24 hrs post tumor inoculation and measured on day 21 post tumor inoculation relative to control; assay type: functional; settings: read-out: TGI; summary of the method: as §2

Structure (SMILES) | Activity [1] | Activity [2] | IC50 [4] | Activity [5] | IC50 [6] | Activity [7] | IC50 [8] | Activity [9] | IC50 [10] | Activity [11] | Activity [12] | IC50 [13] | LD50 at 14 days [14] | Activity [16] | IC50 [17] | IC50 [18] | IC50 [19] | IC50 [20] | also measured
Cc1nccc2c3ccc(OCCCCn4c5ccccc5c5ccnc(-c6cccs6)c54)cc3n(CCCc3ccccc3)c12.Cl | Non-Toxic | Non-Toxic | 12 µM | Toxic | 4.9 µM | Non-Toxic | 11.2 µM | Non-Toxic | 11.4 µM | Non-Toxic | Non-Toxic | 8.1 µM | 37.5 mg/kg | Non-Toxic | 4.2 µM | 14.6 µM | 11.9 µM | 18.1 µM | inhibition in vivo at 7.5 mg/kg [3]: 47.3%; inhibition in vivo at 7.5 mg/kg [15]: 31.6%
CCCCn1c2cnccc2c2ccc(OCCCCCCOc3ccc4c5ccnc(C)c5n(CCCC)c4c3)cc21 |  |  |  |  |  |  |  |  |  |  |  |  |  |  |  |  |  |  | IC50 [21]: > 100 µM; IC50 [22]: 6.1 µM; IC50 [23]: 13 µM
COc1ccc(-c2nccc3c4ccccc4n(CCCCOc4ccc5c6ccnc(C)c6n(CCCc6ccccc6)c5c4)c23)cc1.Cl | Non-Toxic | Non-Toxic | 8.5 µM | Toxic | 4.5 µM | Non-Toxic | 4.2 µM | Non-Toxic | 12.1 µM | Non-Toxic | Non-Toxic | 14.1 µM | 41.5 mg/kg | Non-Toxic | 3.4 µM | 13.6 µM | 4.9 µM | 13.3 µM | Activity [24]: Active; Activity [25]: Active; inhibition in vivo at 8.3 mg/kg [26]: 48.1%; inhibition in vivo at 8.3 mg/kg [27]: 54.6%; Activity [28]: Active
COc1ccc2c3ccnc(C)c3n(CCCCOc3ccc4c5ccnc(C)c5n(CCCc5ccccc5)c4c3)c2c1.Cl | Toxic | Non-Toxic | 23.4 µM | Toxic | 18.4 µM | Non-Toxic | 30 µM | Toxic | 4.7 µM | Toxic | Non-Toxic | 5.6 µM | 8 mg/kg | Toxic | 14.4 µM | 15.3 µM | 8.5 µM | 21.6 µM | inhibition in vivo at 1.6 mg/kg [29]: 49.9%; inhibition in vivo at 1.6 mg/kg [30]: 38.2%
